Reference: ChEMBL document CHEMBL1140169, “Discovery of novel PPAR ligands by a virtual screening approach based on pharmacophore modeling, 3D shape, and electrostatic similarity screening” (J Med Chem, 2008)
The source made the active and inactive calls. No cut-off for these calls is given here.

Tests used:
[1] = molecular target: T1, Peroxisome proliferator-activated receptor alpha (Homo sapiens) (UniProt Q07869); experiment: Activation of human PPARalpha ligand binding domain expressed in mouse Hepa 1-6 cells co-transfected with fused Gal4-DBD at 10 uM after 18 hrs by luciferase reporter gene assay relative to GW-7647; type: cell-based
T1 sequence (whole entry): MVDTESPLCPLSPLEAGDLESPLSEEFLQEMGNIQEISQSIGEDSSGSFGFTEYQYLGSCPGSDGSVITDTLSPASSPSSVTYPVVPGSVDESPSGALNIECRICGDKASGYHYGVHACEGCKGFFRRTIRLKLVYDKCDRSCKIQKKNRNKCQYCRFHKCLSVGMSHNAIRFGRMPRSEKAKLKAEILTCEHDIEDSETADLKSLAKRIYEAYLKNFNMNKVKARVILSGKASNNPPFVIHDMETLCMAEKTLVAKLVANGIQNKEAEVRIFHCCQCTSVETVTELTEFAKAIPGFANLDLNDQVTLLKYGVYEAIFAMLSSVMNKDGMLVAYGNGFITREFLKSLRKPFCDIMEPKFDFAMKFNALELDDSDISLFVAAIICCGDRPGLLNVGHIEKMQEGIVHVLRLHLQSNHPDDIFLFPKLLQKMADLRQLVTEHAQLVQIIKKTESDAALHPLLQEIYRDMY
Outline: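 Gal4-hPPARα-LBD/UAS-luciferase transactivation in Hepa 1-6 cells (Metafectene transfection, β-gal normalization). Compound at 10 µM was added 6 h post-transfection and read 18 h later. Activity is given as percent of the response to 30 nM GW7647. Triplicates measured in duplicate.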

[2] = molecular target: T1, Peroxisome proliferator-activated receptor alpha (Homo sapiens); experiment: Activation of human PPARalpha ligand binding domain expressed in mouse Hepa 1-6 cells co-transfected with fused Gal4-DBD at 0.1 to 10 uM by luciferase reporter gene assay relative to control; type: cell-based
Outline: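 Hepa 1-6 cells (MEM, 10% FCS, penicillin/streptomycin) transfected at 50–70% confluence using Metafectene with Gal4-hPPARα-LBD (0.001 µg plus 0.099 µg pBSK), 4xUAS-TK-Luc reporter and CMV-β-galactosidase. Six hours later, compound was added at 0.1, 1 and 10 µM. Lysis and luminometry after 18 h. Luciferase normalized to β-gal, expressed as fold induction over 0.1% DMSO vehicle. Triplicates, each measured in duplicate.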

[3] = molecular target: T2, Peroxisome proliferator-activated receptor alpha (Homo sapiens, UniProt Q07869); experiment: Displacement of fluorescent pan PPAR agonist form GST-tagged human PPARalpha ligand binding domain by FRET assay
T2 sequence (Q07869 whole entry): T1 sequence (whole entry)
Outline: (§1)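 TR-FRET (LanthaScreen) competitive binding: purified GST-tagged PPAR LBD labelled with terbium anti-GST antibody, with a fluorescent pan-PPAR agonist tracer. Displacement was read as RFU over dose-response series in triplicate. IC50 came from a one-site sigmoidal fit. Reference ligands were GW7647 (PPARα) and L165041 (PPARδ).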

[4] = molecular target: T3, Peroxisome proliferator-activated receptor delta (Homo sapiens, UniProt Q03181); experiment: Displacement of fluorescent pan PPAR agonist form GST-tagged human PPARdelta ligand binding domain by FRET assay; outline: as §1
T3 sequence (Q03181 whole entry): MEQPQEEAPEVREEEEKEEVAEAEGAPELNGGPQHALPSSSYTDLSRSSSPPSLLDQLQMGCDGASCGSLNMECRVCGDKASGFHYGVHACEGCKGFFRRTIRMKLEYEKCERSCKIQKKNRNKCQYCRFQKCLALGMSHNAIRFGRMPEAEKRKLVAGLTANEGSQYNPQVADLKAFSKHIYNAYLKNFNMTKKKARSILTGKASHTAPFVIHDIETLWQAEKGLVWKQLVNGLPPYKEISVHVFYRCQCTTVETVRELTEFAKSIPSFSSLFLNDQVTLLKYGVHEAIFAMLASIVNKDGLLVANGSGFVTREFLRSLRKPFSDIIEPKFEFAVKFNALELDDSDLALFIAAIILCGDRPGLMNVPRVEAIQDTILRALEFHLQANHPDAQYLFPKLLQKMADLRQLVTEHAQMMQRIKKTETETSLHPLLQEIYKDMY

[5] = molecular target: T4, Peroxisome proliferator-activated receptor gamma (Homo sapiens) (UniProt P37231); experiment: Activation of human PPARgamma ligand binding domain expressed in MEF cells co-transfected with fused Gal4-DBD at 10 uM after 18 hrs by luciferase reporter gene assay relative to rosiglitazone; type: cell-based
T4 sequence (whole entry): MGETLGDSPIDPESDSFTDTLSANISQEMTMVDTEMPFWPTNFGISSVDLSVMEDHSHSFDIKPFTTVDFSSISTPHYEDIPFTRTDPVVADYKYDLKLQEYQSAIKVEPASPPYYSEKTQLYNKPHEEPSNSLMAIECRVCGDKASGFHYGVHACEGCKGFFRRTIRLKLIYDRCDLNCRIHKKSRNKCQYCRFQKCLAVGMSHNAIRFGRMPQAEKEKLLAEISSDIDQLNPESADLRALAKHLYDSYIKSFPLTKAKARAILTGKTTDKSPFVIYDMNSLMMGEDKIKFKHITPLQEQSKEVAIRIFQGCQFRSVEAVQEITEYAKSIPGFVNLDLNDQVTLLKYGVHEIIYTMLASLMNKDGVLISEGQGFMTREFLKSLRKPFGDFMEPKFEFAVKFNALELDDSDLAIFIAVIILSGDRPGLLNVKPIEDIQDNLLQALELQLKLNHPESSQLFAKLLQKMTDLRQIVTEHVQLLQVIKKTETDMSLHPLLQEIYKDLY
Outline: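 MEFs (DMEM, 10% calf serum) transfected with Gal4-hPPARγ-LBD, 4xUAS-TK-Luc and CMV-β-gal by Metafectene. Compound at 10 µM was added 6 h later and luciferase/β-gal read after 18 h. Activity is expressed as percent of the response to 1 µM rosiglitazone. Triplicates measured in duplicate.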

[6] = molecular target: T5, Peroxisome proliferator-activated receptor gamma (Homo sapiens, UniProt P37231)
T5 sequence (P37231 whole entry): T4 sequence (whole entry)

[7] = molecular target: T6, Peroxisome proliferator-activated receptor delta (Homo sapiens) (UniProt Q03181); experiment: Antagonist activity at human PPARdelta ligand binding domain expressed in MEF cells co-transfected with Gal4-DBD assessed as reduction of L165041-induced transactivation response at 1 uM by luciferase reporter gene assay; type: cell-based
T6 sequence (whole entry): T3 sequence (Q03181 whole entry)
Outline: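 MEFs transfected with Gal4-hPPARδ-LBD, UAS-luciferase reporter and CMV-β-gal. Starting 6 h post-transfection, cells were co-treated with 1 µM L165041 and a range of compound doses. After 18 h, β-gal-normalized luciferase was compared with the L165041 response. Triplicates measured in duplicate.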

Structure (SMILES)	Activity [1] [%]	Activity [2]	IC50 [3] [µM]	IC50 [4] [µM]	Activity [5] [%]	IC50 [6] [µM]	Activity [7]
CCOC(=O)N1CCc2c(sc(NC(=O)Cc3ccc(OC)cc3)c2C(=O)Nc2ccc(C(=O)OC)cc2)C1	40	Active	1.5				
O=C(O)c1ccc(COc2ccc3ccccc3c2/C=N/c2ccc(N3CCOCC3)cc2)cc1	15	Active	43	34			
CCOC(=O)C[C@H](C)NC(=O)c1csc(C2CCN(C(=O)c3c(F)cccc3Cl)CC2)n1	20	Active			15	44	

Continued, values first:

Activity [1] [%]	Activity [2]	IC50 [3] [µM]	IC50 [4] [µM]	Activity [5] [%]	IC50 [6] [µM]	Activity [7]	Structure (SMILES)
15	Active	1	390				CCn1c(SCC(=O)Nc2ccc(C(=O)O)cc2)nnc1-c1cc2cccc(OC)c2o1
	Active		7.2	20	13	Active	COC(=O)c1ccc(NC(=O)C[C@H]2C(=O)N(c3cccc(OC)c3)C(=O)N2Cc2ccc(OC)cc2)cc1
